# Source: PubChem (The Scripps Research Institute Molecular Screening Center)
# Compounds with a hit are over-represented: about 4.6% of the library has one in this group of screens.
# TAAR1 agonist: agonists of human TAAR1; CHO RD-HGA16 TAAR1, Fluo-8 calcium fluorescence; vehicle wells 0%, saturating PEA agonist 100%; activation, % at 3 µM; 0.99% of 360,000 active;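 active = activation above the mean activation of all test compounds in the run plus 3 SD, cut at about 38% in these data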
#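 Repeats: no replicates (n 1) | Material: CHO-derived RD-HGA16 cells with stable Gα16 and human TAAR1 | Technique: Kinetic Fluo-8 calcium fluorescence | Schedule: 17-24 h seeding, 75 min 37 °C dye, 30 min RT | Evaluation: % activation from peak over basal fluorescence ratio, DMSO-to-PEA scaled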
# TAAR1 antag: human TAAR1 antagonism | Q96RJ0 | 1.5% of 360,000 active | inhibition, % at 3 µM | AID 624466 | CHO RD-HGA16 TAAR1, Fluo-8 calcium fluorescence, antagonist;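 active = inhibition above a per-plate cutoff, the mean inhibition of test compounds on that plate plus 3 SD, cut at about 49% in these data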
#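 Test system: CHO RD-HGA16 cells bearing hTAAR1 | Reagent: β-PEA, EC80 | Compound dosing: 3 µM, single point | Schedule: Dye loading 75 min at 37 °C, then 30 min room temperature | Signal: Calcium fluorescence with Fluo-8 | Evaluation: Percent inhibition of PEA-evoked calcium signal, max/basal emission ratio | Control set: DMSO-only wells and EC80 β-PEA-stimulated wells | Repeats: Singlicate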
# OX1R antag-1: blocks the human orexin 1 receptor. AID 434989. CHO/OX1R cells, Fluo-8 calcium fluorescence, orexin A. inhibition, % at 5 µM. O43613. 0.43% of 330,000 active;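 active = inhibition above its plate's threshold, mean inhibition of all tested compounds on the plate plus 3 SD, cut at about 37% in these data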
# Target sequence (O43613 whole entry, looked up): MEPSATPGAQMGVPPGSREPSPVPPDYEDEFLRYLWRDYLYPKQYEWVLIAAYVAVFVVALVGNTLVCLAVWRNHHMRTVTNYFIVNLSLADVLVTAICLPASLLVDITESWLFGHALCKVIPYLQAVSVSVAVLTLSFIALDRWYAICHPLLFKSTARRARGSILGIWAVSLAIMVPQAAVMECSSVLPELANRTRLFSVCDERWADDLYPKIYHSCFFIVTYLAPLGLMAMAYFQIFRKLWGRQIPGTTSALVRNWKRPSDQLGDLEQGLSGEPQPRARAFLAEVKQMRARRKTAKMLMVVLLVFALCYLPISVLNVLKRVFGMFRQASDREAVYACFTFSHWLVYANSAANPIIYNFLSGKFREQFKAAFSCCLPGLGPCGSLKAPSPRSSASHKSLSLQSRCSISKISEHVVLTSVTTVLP
# CHO parental Ca: signal in parental CHO cells, OX1R antagonist counter-screen; AID 463079; inhibition, % at 5.6 µM; parental CHO-K1, ATP-induced calcium, Fluo-8 fluorescence; 0.63% of 330,000 active;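 active = inhibition above that plate's mean sample inhibition plus 3 SD, cut at about 26% in these data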
#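 Assay system – parental CHO cells · Reagent – ATP stimulus · Detection – intracellular calcium via Fluo-8 no-wash fluorescent dye · Evaluation – percent inhibition of ATP-evoked calcium rise, normalized to controls · Controls – ATP wells versus no-ATP DMSO wells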
# GPR7 antagonist: human neuropeptides B/W receptor 1 antagonism | GPR7-expressing cells, fluorescence antagonist assay | inhibition, % at 4.4 µM | 1.1% of 290,000 active; in the data active = inhibition above about 16%, passing the limit was not always enough;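 note: cells stimulated with the agonist NPW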
# OX1R antag-2: blocks the human orexin 1 receptor; 1.8% of 330,000 active; OX1R-expressing cells, FRET antagonist read-out; O43613; inhibition, % at 6.6 µM; in the data active = inhibition mostly above about 38%, no sharp cut-off; inactive = mostly below about 40%
# nonsel antag count: nonselective antagonism, TAAR1 counter-screen | shares compounds with TAAR1 antag | inhibition, % at 3 µM | counterscreen cell line, calcium fluorescence, antagonist mode | 77% of 2,400 active; in the data active = inhibition above about 22%;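 note: CHO-Ga16 host cells stimulated with ATP at an EC80 level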
# TAAR1 ant conf: confirmation of human TAAR1 antagonists. shares compounds with TAAR1 antag. TAAR1-expressing cells, fluorescence antagonist read-out. inhibition, % at 3 µM. 40% of 2,400 active. AID 651785; in the data active = inhibition above about 49%;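 note: CHO-Ga16 host cells challenged with agonist PEA near its EC80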
# Ga16 nonsel ag: nonselective Ga16 agonism, counter-screen; AID 651953; activation, % at 3 µM; 18% of 2,400 active; Ga16-expressing cells, calcium fluorescence, agonist counterscreen; shares compounds with TAAR1 antag; in the data active = activation above about 12%
# TAAR1 ag counter: activates human TAAR1 in antagonist counter-screen. 2% of 2,400 active. activation, % at 3 µM. shares compounds with TAAR1 antag. hTAAR1 cell line, fluorescence activation, agonist mode; in the data active = activation above about 37%;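 note: CHO cells stably expressing TAAR1 with calcium dye readout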
# Numbers stand for hits; . = inactive; / = no result given.
SMILES,TAAR1 agonist,TAAR1 antag,OX1R antag-1,CHO parental Ca,GPR7 antagonist,OX1R antag-2,nonsel antag count,TAAR1 ant conf,Ga16 nonsel ag,TAAR1 ag counter
CC(C)CCNC(=O)c1cc(-c2cccs2)nc2ccccc12,.,66,.,.,.,.,29,.,.,.
Cc1cccc(Oc2ccccc2NC(=O)C2=COCCO2)c1,.,.,.,.,/,.,/,/,/,/
CCN(c1ccccc1)S(=O)(=O)c1cccc(C(=O)OCC(=O)c2c(N)n(C)c(=O)n(C)c2=O)c1,.,.,/,/,/,/,/,/,/,/
C#CCOCCOCCOCCNc1nc(N2CCOCC2)nc(N2CCN(C(=O)[C@H](C)n3cc(CCC(=O)O)nn3)CC2)n1,.,107,/,/,/,/,.,.,.,.
CC(C)N(CCCNC(=O)Cn1c(=O)c2cccn2c2ccc(F)cc21)Cc1ccccc1,.,.,.,.,.,.,/,/,/,/
CCOc1ccc2ncc(S(=O)(=O)c3ccc(C)cc3)c(N3CCC4(CC3)OCCO4)c2c1,.,63,.,.,.,.,.,.,.,.
COc1cc(/C=C2/C(=N)N3C=CSC3=NC2=O)ccc1OCCCOc1ccccc1C,.,64,.,.,.,.,26,.,.,.
Cc1cc(Br)cn2c(Cc3ccccc3C(F)(F)F)c(-c3ccc(F)cc3)nc12,.,.,/,/,/,/,/,/,/,/
Cc1c(-c2ccccc2)oc2c(C(=O)OCC(=O)Nc3cccc(F)c3)cccc2c1=O,.,63,.,.,.,.,33,64,.,.
Cc1ccc(OCCCCN2CCCCC2)cc1,.,.,/,/,.,/,/,/,/,/
COc1c2ccoc2c(OC[C@@H](O)C(C)(C)OC)c2oc(=O)ccc12,.,.,.,.,.,.,/,/,/,/
Cc1ccccc1CC1(CO)CCCN(C(=O)c2ccc(F)cc2)C1 (stereo not drawn),.,.,.,.,.,.,/,/,/,/
NC(=O)c1ccsc1NC(=O)COC(=O)/C=C/c1ccccc1,.,79,.,.,/,.,41,74,17,.
Brc1ccc2nc(-c3ccc(CN4CCC(c5nc6ccccc6[nH]5)CC4)cc3)c(-c3ccccc3)nc2c1,.,86,/,/,/,/,56,68,20,37
CCOc1ccc(N2C(=O)C(Cl)=C(Nc3ccccc3O)C2=O)cc1,.,56.7,.,.,.,.,27.8,.,12.0,.
Cc1[nH]nc2c1C(c1ccc(F)cc1)N(Cc1ccccc1)C2=O (stereo not drawn),.,.,/,/,/,/,/,/,/,/
COc1ccc(CNC(=O)Cc2csc(NC(=O)Nc3ccccc3OC)n2)cc1,.,56,.,.,/,.,.,.,.,.
Cc1[nH]c2ccccc2c1CC(=O)Nc1ccc(Nc2cccnc2)c(-c2ccc(Oc3ccccc3)cc2)c1,.,.,/,/,/,/,/,/,/,/
Cc1cc(C)n(-c2ccc(C(=O)OCC(=O)NC(c3ccccc3)c3ccccc3)cc2)n1,.,66,.,.,.,.,27,52,.,.
COc1ccc(CNC(=O)COc2cc3c(c4oc(=O)cc(C)c24)CCC(C)(C)O3)c(OC)c1,.,73,/,/,/,/,25,.,.,.
COc1ccc(C(CNC(=O)c2cccc(N(C)C)c2)N2CCCC2)cc1 (stereo not drawn),.,.,.,.,.,.,/,/,/,/
COc1cc(C(=O)Nc2nc(-c3cccs3)cs2)cc(OC)c1OC,.,83,.,.,.,49,45,62,16,.
CCN(CC(=O)Nc1ccc(NC(C)=O)cc1)C(=O)/C=C/c1ccccc1,.,.,.,.,/,.,/,/,/,/
COc1ccc(C(=O)NCCCN2CCN(CCCNC(=O)c3ccc(OC)c(OC)c3)CC2)cc1OC,.,.,/,/,/,/,/,/,/,/
NC(=O)C1CCN(c2ncnc3c2c(-c2ccccc2)cn3-c2ccccc2)CC1,.,64,.,.,.,.,25,.,.,.
SMILES,TAAR1 agonist,TAAR1 antag,OX1R antag-1,CHO parental Ca,GPR7 antagonist,OX1R antag-2,nonsel antag count,TAAR1 ant conf,Ga16 nonsel ag,TAAR1 ag counter
O=C1c2ccccc2C(Nc2ccc3c(c2)OCCO3)N1c1ccc(Cl)cn1 (stereo not drawn),.,50,.,.,.,.,23,.,.,.
NC(=O)c1cnc(Cc2c[nH]c3ccccc23)c(I)c1,.,.,/,/,/,/,/,/,/,/
COC(=O)c1ccc(COc2ccc(/C=C(\C#N)c3nc4ccccc4[nH]3)cc2OC)o1,.,61,.,.,.,.,32,.,.,.
CC(=O)c1ccc(OCC(=O)OCC(=O)c2ccc(S(=O)(=O)N3CCCCC3)cc2)cc1,.,.,/,/,/,/,/,/,/,/
O=C(COc1ccc(S(=O)(=O)N2CCOCC2)cc1)NCCc1ccc(Cl)cc1,.,.,/,/,/,/,/,/,/,/
COc1ccc2c(c1)[nH]c1c(=O)n(/N=C/C3C(C)C=C(C)CC3C)c(=O)[nH]c12 (stereo not drawn),.,62,.,.,.,.,.,.,.,.
CN1CCc2nc3ccccc3c(C(=O)OCC(=O)N(CCC#N)c3ccccc3)c2C1,.,51,.,.,.,.,23,.,.,.
Nc1c(C(=O)OCC2CCCO2)c2nc3ccccc3nc2n1-c1ccc2c(c1)OCCO2 (stereo not drawn),.,52,.,.,.,.,30,.,.,.
CCOC(=O)C1=C(CC)Nc2ccccc2N=C1NC(=O)c1oc2ccccc2c1C,.,74,.,.,.,.,27,53,.,.
COC(=O)C1=C(C)N(Cc2ccc(F)cc2)C(=S)NC1c1cccc(Br)c1 (stereo not drawn),.,54,/,/,/,/,.,.,.,.
COc1ccc(S(=O)(=O)n2nc(OC(C)=O)cc2N)cc1,.,.,.,.,.,.,/,/,/,/
Cc1ccc(C)c(N(CC(=O)Nc2ccccc2C(=O)NCc2ccco2)S(=O)(=O)c2ccccc2)c1,.,78.8,.,.,.,.,34.9,58.0,.,.
O=C(CN1C(=O)NC2(CCCC2)C1=O)Nc1nc(-c2ccc(F)cc2)cs1,.,51,.,.,.,.,23,.,.,.
Cc1ccccc1CN1C(=O)/C(=C\c2ccc(C(=O)NCCN3CCOCC3)cc2)Sc2ccccc21,.,53,.,.,.,.,26,.,.,.
